Assay results as given in ChEMBL document CHEMBL1123394, “Systematic synthesis and biological evaluation of alpha- and beta-D-xylofuranosyl nucleosides of the five naturally occurring bases in nucleic acids and related analogues” (J Med Chem, 1986).
≈ marks a conversion by molar mass, not a printed value.

Key:
[1] = test system: WI-38; experiment: Concentration required for microscopically detectable alteration of the normal cell morphology in Wi-38 cells.; format: functional; conditions: Homo sapiens
Summary of the method: (§1)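 Host-cell morphology inspected microscopically for detectable alteration, with compounds in growth medium at up to 200 or 400 μg/mL.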

[2] = Antiviral activity was measured against Vesicular stomatitis virus in rabbit kidney cells.; format: functional; conditions: Oryctolagus cuniculus
Summary of the method: (§2)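 Inhibition of virus-induced cytopathogenicity in cell culture. Compounds were dissolved in growth medium at 100, 10 or 1 μg/mL or less.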

[3] = Concentration required to reduce DNA synthesis in primary rabbit kidney cells using [3H-Methyl]-dThd incorporation; format: functional; conditions: Oryctolagus cuniculus, read-out: ID50 (the source's name)
Summary of the method: (§3)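 Primary rabbit kidney cells with compounds in growth medium at 100, 10, or 1 μg/mL or less. Cell number and incorporation of [3H-methyl]dThd (DNA), [3H-5]Urd (RNA) or [3H2-4,5]leucine (protein) measured. ID50 taken as the dose giving 50% reduction in cell number or in DNA, RNA or protein synthesis.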

[4] = Concentration required for microscopically detectable alteration of the normal cell morphology in PRK cells.; format: functional; conditions: Oryctolagus cuniculus; summary of the method: as §1
[5] = test system: Mus musculus; experiment: Toxicity of compound against mice was determined at a concentration of 100 mg/kg; format: organism-based; parameters: dose 100 mg/kg; conditions: in vivo
Summary of the method: (§4)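 Swiss mice (20-24 g) received a single intraperitoneal dose of 100-2,000 mg/kg. Compound was suspended in distilled water containing 0.2 g Tween 80 and 0.2 g (carboxymethyl)cellulose per 100 mL. Mice were followed for 14 days for acute toxicity.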

[6] = organism: Mus musculus; experiment: Efficacy expressed as number of surviving mice infected with herpetic encephalitis at dose of 75 mg.kg; format: functional
Summary of the method: (§5)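 Young mice (10 g) were inoculated intracerebrally with 0.03 mL of herpes simplex virus suspension containing ca. 4 CCID50. Compound was given at 75 or 150 mg/kg per day as two daily intraperitoneal injections for 4 days. Read-out was the number of surviving mice.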

[7] = test system: Mus musculus; experiment: Efficacy expressed as number of surviving mice infected with herpetic encephalitis at dose of 0 mg/kg; format: functional
[8] = test system: Vero; experiment: Antiviral activity was measured against forest virus in african green monkey kidney (Vero B) cells.; format: functional; conditions: Chlorocebus sabaeus
Summary of the method: (§6)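 Inhibition of virus-induced cytopathogenicity scored in cell culture monolayers. Test compounds dissolved in growth medium at 100, 10, or 1 μg/mL or less.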

[9] = test system: Vero; experiment: Antiviral activity was measured against Reo virus-1 in african green monkey kidney (Vero B) cells.; format: functional; conditions: Chlorocebus sabaeus; summary of the method: as §6
[10] = test system: Vero; experiment: Antiviral activity was measured against Coxsackie virus B4 in african green monkey kidney (Vero B) cells.; format: functional; conditions: Chlorocebus sabaeus; summary of the method: as §6
[11] = test system: HeLa; experiment: Antiviral activity was measured against Coxsackie virus B4 in HeLa cells.; format: functional; conditions: Homo sapiens; summary of the method: as §2
[12] = test system: WI-38; experiment: Antiviral activity was measured against Rhino virus-1A in human diploid (WI-38) cells.; format: functional; summary of the method: as §6
[13] = test system: HeLa; experiment: Concentration required for microscopically detectable alteration of the normal cell morphology in HeLa cells.; format: functional; conditions: Homo sapiens; summary of the method: as §1
[14] = test system: HeLa; experiment: Antiviral activity was measured against vesicular stomatitis virus in HeLa cells.; format: functional; conditions: Homo sapiens; summary of the method: as §2
[15] = test system: WI-38; experiment: Antiviral activity was measured against Rhino virus-9 in human diploid (WI-38) cells.; format: functional; summary of the method: as §6
[16] = Antiviral activity was measured against Herpes simplex virus (HSV-1 KOS) in rabbit kidney cells.; format: functional; conditions: Oryctolagus cuniculus; summary of the method: as §2
[17] = test system: Mus musculus; experiment: Toxicity of compound against mice was determined at a concentration of 250 mg/kg; format: organism-based; parameters: dose 250 mg/kg; conditions: in vivo; summary of the method: as §4
[18] = test system: Mus musculus; experiment: Toxicity of compound against mice was determined at a concentration of 2000 mg/kg; format: organism-based; parameters: dose 2000 mg/kg; conditions: in vivo; summary of the method: as §4
[19] = Concentration required to reduce RNA synthesis in primary rabbit kidney cells using [3H-5]-Urd incorporation; format: functional; conditions: Oryctolagus cuniculus, read-out: ID50 (the source's name); summary of the method: as §3
[20] = test system: Vero; experiment: Antiviral activity was measured against Sindbis virus in african green monkey kidney (Vero B) cells.; format: functional; conditions: Chlorocebus sabaeus; summary of the method: as §6
[21] = test system: Mus musculus; experiment: Toxicity of compound against mice was determined at a concentration of 1200 mg/kg; format: organism-based; parameters: dose 1200 mg/kg; conditions: in vivo; summary of the method: as §4
[22] = Antiviral activity was measured against Vaccinia virus in rabbit kidney cells.; format: functional; conditions: Oryctolagus cuniculus; summary of the method: as §2
[23] = Concentration required to reduce protein synthesis in primary rabbit kidney cells usingi [3H2-4,5]leucine incorporation; format: functional; conditions: Oryctolagus cuniculus, read-out: ID50 (the source's name); summary of the method: as §3
[24] = test system: Vero; experiment: Antiviral activity was measured against Parainfluenza virus-3 in african green monkey kidney (Vero B) cells.; format: functional; conditions: Chlorocebus sabaeus; summary of the method: as §6
[25] = test system: Mus musculus; experiment: Toxicity of compound against mice was determined at a concentration of 750 mg/kg; format: organism-based; parameters: dose 750 mg/kg; conditions: in vivo; summary of the method: as §4
[26] = test system: Mus musculus; experiment: Efficacy expressed as number of surviving mice infected with herpetic encephalitis at dose of 150 mg/kg; format: functional; summary of the method: as §5
[27] = Antiviral activity was measured against Herpes simplex virus (HSV-2 G) in rabbit kidney cells.; format: functional; conditions: Oryctolagus cuniculus; summary of the method: as §6
[28] = test system: Vero; experiment: Concentration required for microscopically detectable alteration of the normal cell morphology in Vero B cells.; format: functional; conditions: Chlorocebus sabaeus; summary of the method: as §1
[29] = dose required to reduce primary rabbit kidney cell growth; format: functional; conditions: Oryctolagus cuniculus, read-out: ID50 (the source's name); summary of the method: as §3
[30] = test system: HeLa; experiment: Antiviral activity was measured against Vesicular stomatitis virus in HeLa cells.; format: functional; conditions: Homo sapiens; summary of the method: as §2
[31] = test system: HeLa; experiment: Antiviral activity was measured against Polio virus-1 in HeLa cells.; format: functional; conditions: Homo sapiens; summary of the method: as §2
[32] = Number of living cells on the proliferation of mouse myeloma cells SP2 was measured at concentration 100 ug/mL at 0h.; format: functional
Summary of the method: (§7)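 Mouse myeloma SP2 cells seeded at 123 × 10^3 cells and exposed to compound at 1, 10 or 100 μg/mL in growth medium. Living cells counted at 0, 48 and 96 h alongside untreated controls.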

[33] = Number of living cells on the proliferation of mouse myeloma cells SP2 was measured at concentration 100 ug/mL at 96 h.; format: functional; summary of the method: as §7
[34] = test system: Mus musculus; experiment: Efficacy expressed as number of surviving mice infected with herpetic encephalitis at dose of 150 mg/kg; T is Toxic; format: functional, organism-based; parameters: dose 150 mg/kg
[35] = Number of living cells on the proliferation of mouse myeloma cells SP2 was measured at concentration 100 ug/mL at 48 hr.; format: functional; summary of the method: as §7
[36] = Number of living cells on the proliferation of mouse myeloma cells SP2 was measured at concentration 10 ug/mL at 96 h.; format: functional; summary of the method: as §7
[37] = Dose required to reduce primary rabbit kidney cell growth; format: functional; conditions: Oryctolagus cuniculus, read-out: ID50 (the source's name); summary of the method: as §3
[38] = Number of living cells on the proliferation of mouse myeloma cells SP2 was measured at concentration 10 ug/mL at 48 hr.; format: functional; summary of the method: as §7
[39] = Number of living cells on the proliferation of mouse myeloma cells SP2 was measured at concentration 1 ug/mL at 0h.; format: functional; summary of the method: as §7
[40] = Number of living cells on the proliferation of mouse myeloma cells SP2 was measured at concentration 1 ug/mL at 48 hr.; format: functional; summary of the method: as §7
[41] = Number of living cells on the proliferation of mouse myeloma cells SP2 was measured at concentration 1 ug/mL at 96 h.; format: functional; summary of the method: as §7
[42] = Antiviral activity was measured against vaccinia virus in rabbit kidney cells.; format: functional; conditions: Oryctolagus cuniculus; summary of the method: as §2
[43] = Antiviral activity was measured against vesicular stomatitis virus in rabbit kidney cells.; format: functional; conditions: Oryctolagus cuniculus; summary of the method: as §2
[44] = test system: HeLa; experiment: Antiviral activity was measured against polio virus-1 in HeLa cells.; format: functional; conditions: Homo sapiens; summary of the method: as §2

Row | SMILES | MCC [1] [µg/mL] | MCC [2] [µg/mL] | IC50 [3] [µg/mL] | MCC [4] [µg/mL] | Efficacy [6] [mg/kg] | MCC [8] [µg/mL] | MCC [9] [µg/mL] | MCC [10] [µg/mL] | MCC [11] [µg/mL] | MCC [12] [µg/mL] | MCC [13] [µg/mL] | MCC [15] [µg/mL] | MCC [16] [µg/mL] | IC50 [19] [µg/mL] | MCC [20] [µg/mL] | MCC [22] [µg/mL] | IC50 [23] [µg/mL] | MCC [24] [µg/mL] | MCC [27] [µg/mL] | MCC [28] [µg/mL] | also measured
1 | Nc1ncnc2c1ncn2[C@@H]1O[C@H](CO)[C@@H](O)[C@@H]1O [VIDARABINE] | ≥ 100 | 70 | 31 (≈ 116 µM) | ≥ 200 | 0 | > 100 | 150 | > 100 | > 100 | > 100 | ≥ 200 | > 100 | 20 | 15 (≈ 56.1 µM) | > 100 | 2 | > 200 | 150 | 10 | ≥ 200 | No. of dead mice [5]: 0; Efficacy [7]: 0 mg/kg; MCC [14]: 150 µg/mL; No. of dead mice [17]: 0; No. of dead mice [18]: 0; No. of dead mice [21]: 0; No. of dead mice [25]: 0; Efficacy [26]: 0 mg/kg; IC50 [29]: 27 µg/mL (≈ 101 µM)
2 | NC(=O)c1ncn([C@@H]2O[C@H](CO)[C@@H](O)[C@H]2O)n1 [RIBAVIRIN] | > 400 | 100 |  | > 400 |  | 70 | 7 | 70 | 70 | 150 | ≥ 400 | 70 | > 400 |  | 70 | 7 |  | 20 | > 400 | ≥ 400 | MCC [30]: 20 µg/mL; MCC [31]: 70 µg/mL
3 | Nc1nc(O)c2ncn([C@@H]3O[C@H](CO)[C@H](O)[C@H]3O)c2n1 | > 400 | > 200 | 71 (≈ 251 µM) | > 200 | 3 | > 400 | > 400 | > 400 | > 200 | > 400 | 400 | > 400 | 70 | 61 (≈ 215 µM) | > 400 | 10 | 148 (≈ 523 µM) | > 400 | 70 | > 400 | No. of living cells [32]: 0.123; Efficacy [7]: 0 mg/kg; No. of living cells [33]: 0; Efficacy [34]: Toxic; No. of living cells [35]: 0.024; IC50 [29]: 62 µg/mL (≈ 219 µM)
4 | Nc1ncnc2c1ncn2[C@@H]1O[C@H](CO)[C@H](O)[C@H]1O | 200 |  | 17 (≈ 63.6 µM) | > 100 |  | > 40 | > 40 | > 40 | > 40 | 20 | 100 | 20 | > 40 | 46 (≈ 172 µM) | > 40 |  | 37 (≈ 138 µM) | > 40 | > 40 | > 100 | No. of living cells [32]: 0.123; No. of living cells [36]: 0.4; IC50 [37]: 23 µg/mL (≈ 86.1 µM); No. of living cells [38]: 0.048; No. of living cells [39]: 0.123; No. of living cells [40]: 0.864; No. of living cells [33]: 0; No. of living cells [41]: 1.368; No. of living cells [35]: 0.008
5 | Nc1ncnc2c1ccn2[C@@H]1O[C@H](CO)[C@@H](O)[C@H]1O [TUBERCIDIN] | 0.4 |  |  | ≥ 0.4 |  | > 0.4 | 0.1 | > 0.1 | 0.2 | 0.01 | ≥ 1 | 0.007 | > 0.1 |  | > 0.1 |  |  | 0.2 | > 0.1 | ≥ 0.4 | MCC [42]: > 0.1 µg/mL; MCC [43]: 0.07 µg/mL; MCC [14]: 0.07 µg/mL; MCC [44]: 0.2 µg/mL
